Reference: the array DNA melting data of Ke et al. (doi:10.1101/2024.01.08.574731)

Legend:
[1] = folding enthalpy; higher = less favourable; fluorescence melt of hairpins on a sequencing array, two-state fit; settings: sodium 0.088 M
Summary of the method: (§1)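 Melting temperature and folding enthalpy were derived from bootstrapped two-state fits. The fitted temperatures were raised by 9.35 °C to agree with UV melts, and four replicates were combined by inverse variance. The underlying data were Cy3 fluorescence images of library hairpins, with annealed Cy3 and quencher oligos, on a sequenced MiSeq flow cell in 50 mM Na-HEPES pH 8.0, 25 mM NaCl, taken in 2.5 °C steps up to 60 °C, normalised to pre-quench Cy3 and to control constructs.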

[2] = melting temperature; fluorescence melt of hairpins on a sequencing array, two-state fit, raised by 9.35 °C to match UV melts; settings: sodium 0.088 M
Summary of the method: as §1

Sequence | folding enthalpy [1] | Tm [2]
GTCCACCGAAAGGTAGAC (((.(((....))).))) | -111 kJ/mol | 47.4 °C
GTCCACCGAAAGGTGAC (((.(((....)))))) | -52.4 kJ/mol | 46.1 °C
GTCCACGAAAGTGCAGAC ((((((....)))..))) | -69.2 kJ/mol | 36.2 °C
GTCCACGAAAGTGCGAC ((((((....))).))) | -95.4 kJ/mol | 50.9 °C
GTCCACGAAAGTGCGGAC ((((((....)))..))) | -72.7 kJ/mol | 45 °C
GTCCACGAAAGTGTGAC ((((((....))).))) | -93.6 kJ/mol | 50.4 °C
GTCCACGGAAACGTAGAC (((.(((....))).))) | -111 kJ/mol | 41 °C
GTCCACGGAAACGTGAAC ((.((((....)))).)) | -75.8 kJ/mol | 45.5 °C
GTCCAGACGAAAGTCGAC (((..(((....)))))) | -46.4 kJ/mol | 36.9 °C
GTCCAGGCGAAAGCCGAC (((..(((....)))))) | -40.2 kJ/mol | 37 °C
GTCCAGTCGAAAGACGAC (((..(((....)))))) | -62.6 kJ/mol | 34.8 °C
GTCCATCGAAAGATAGAC (((.(((....))).))) | -127 kJ/mol | 35.2 °C
GTCCATCGAAAGATGAC (((.(((....)))))) | -70.7 kJ/mol | 42.5 °C
GTCCATGGAAACACGGAC ((((.((....)).)))) | -105 kJ/mol | 42.1 °C
GTCCATGGAAACATGGGC (.(((((....))))).) | -180 kJ/mol | 54 °C
GTCCCACCGAAAGGTGAC (((..(((....)))))) | -34.8 kJ/mol | 27 °C
GTCCCAGCGAAAGCTGAC (((..(((....)))))) | -36.9 kJ/mol | 22.4 °C
GTCCCAGGAAACTGGAAC ((.((((....)))).)) | -92 kJ/mol | 35.8 °C
GTCCCAGGAAACTGGGAC (((((((....))))))) | -149 kJ/mol | 68.8 °C
GTCCCCCCGAAAGGGGAC (((..(((....)))))) | -70.8 kJ/mol | 59.5 °C
GTCCCCCGAAAGGGTGAC (((.(((....))).))) | -118 kJ/mol | 52.5 °C
GTCCCCGAAAGGGACGAC ((((((....)))..))) | -75.4 kJ/mol | 69.3 °C
GTCCCCGAAAGGGGAGAC ((((((....)))..))) | -34.5 kJ/mol | 54.2 °C

Sequence | folding enthalpy [1] | Tm [2]
GTCCCCGAAAGGGTGGAC ((((((....)))..))) | -61.7 kJ/mol | 48.9 °C
GTCCCCGAAAGGGTTGAC ((((((....)))..))) | -63.8 kJ/mol | 33.7 °C
GTCCCGGGAAACCAGGAC ((((.((....)).)))) | -95.1 kJ/mol | 46 °C
GTCCGAGGAAACTCGGGC (.(((((....))))).) | -127 kJ/mol | 59.5 °C
GTCCGATCGAAAGATGAC (((..(((....)))))) | -44.8 kJ/mol | 28.3 °C
GTCCGCCGAAAGGCGAC (((.(((....)))))) | -39.9 kJ/mol | 52.5 °C
GTCCGCGAAAGCGAGAC ((((((....))).))) | -59.2 kJ/mol | 59.2 °C
GTCCGCGAAAGCGATGAC ((((((....)))..))) | -66.4 kJ/mol | 38.3 °C
GTCCGCGAAAGCGCAGAC ((((((....)))..))) | -61.3 kJ/mol | 40.8 °C
GTCCGCGAAAGCGGGGAC ((((((....)))..))) | -34.6 kJ/mol | 47.3 °C
GTCCGCGAAAGCGTCGAC ((((((....)))..))) | -55.5 kJ/mol | 37.2 °C
GTCCGCGGAAACGCGAAC ((.((((....)))).)) | -69 kJ/mol | 50.9 °C
GTCCGCGGAAACGTGGGC (.((.((....)).)).) | -111 kJ/mol | 53 °C
GTCCGGACGAAAGTCGAC (((..(((....)))))) | -58.7 kJ/mol | 35.5 °C
GTCCGGGGAAACCCGGGC (.(((((....))))).) | -90.5 kJ/mol | 65 °C
GTCCGTCGAAAGACAGAC (((.(((....))).))) | -93.4 kJ/mol | 47 °C
GTCCTACGAAAGTAGAC (((.(((....)))))) | -75.7 kJ/mol | 39.6 °C
GTCCTAGCGAAAGCTGAC (((..(((....)))))) | -52.9 kJ/mol | 31.5 °C
GTCCTCCGAAAGGATGAC (((.(((....))).))) | -129 kJ/mol | 48.6 °C
GTCCTCGAAAGAGAGGAC ((((((....)))..))) | -127 kJ/mol | 52.9 °C
GTCCTCGAAAGAGCGGAC ((((((....)))..))) | -92.3 kJ/mol | 36.1 °C
GTCCTCGAAAGAGGTGAC ((((((....)))..))) | -48.7 kJ/mol | 35.5 °C
GTCCTCGAAAGAGTGGAC ((((((....)))..))) | -98.9 kJ/mol | 41.6 °C

Sequence | folding enthalpy [1] | Tm [2]
GTCCTCGGAAACGAGAAC ((.((((....)))).)) | -86.5 kJ/mol | 39.7 °C
GTCCTGGGAAACCAGGGC (.(((((....))))).) | -149 kJ/mol | 56.9 °C
GTCCTTCGAAAGAAGAC (((.(((....)))))) | -76.5 kJ/mol | 36.7 °C
GTCCTTTCGAAAGAAGAC (((..(((....)))))) | -64.2 kJ/mol | 28.5 °C
GTCGAACCGAAAGGTGAC (((..(((....)))))) | -75.3 kJ/mol | 42 °C
GTCGAAGGAAACTTCGGC (.(((((....))))).) | -180 kJ/mol | 51.3 °C
GTCGACGAAAGTCCGGAC ((((((....)))..))) | -75.7 kJ/mol | 37 °C
GTCGACGAAAGTCCTGAC ((((((....)))..))) | -53.8 kJ/mol | 31.6 °C
GTCGACGAAAGTCGGGAC ((((((....)))..))) | -44.1 kJ/mol | 39.1 °C
GTCGACGAAAGTCGTGAC ((((((....)))..))) | -42 kJ/mol | 43.6 °C
GTCGAGCGAAAGCTGAC (((.(((....)))))) | -83.6 kJ/mol | 57.7 °C
GTCGATCCGAAAGGAGAC (((..(((....)))))) | -94.8 kJ/mol | 40 °C
GTCGCAGAAATGCGAC ((((((....)))))) | -159 kJ/mol | 69.1 °C
GTCGCAGGAAACTGTGAC (((.(((....))).))) | -177 kJ/mol | 53.9 °C
GTCGCCCGAAAGGGGAC (((.(((....)))))) | -89.4 kJ/mol | 55.2 °C
GTCGCCGAAAGGCACGAC ((((((....)))..))) | -65.2 kJ/mol | 48.4 °C
GTCGCCGAAAGGCAGGAC ((((((....)))..))) | -54.6 kJ/mol | 50.4 °C
GTCGCCGAAAGGCTAGAC ((((((....)))..))) | -70.5 kJ/mol | 47.1 °C
GTCGCCGAAAGGCTGAC ((((((....))).))) | -74.4 kJ/mol | 57.1 °C
GTCGCCGGAAACGACGAC ((((.((....)).)))) | -182 kJ/mol | 57.5 °C
GTCGCGACGAAAGTCGAC (((..(((....)))))) | -34.7 kJ/mol | 38.2 °C
GTCGCGCCGAAAGGCGAC (((..(((....)))))) | -32.2 kJ/mol | 43 °C
